The structures appear in SMILES notation. Values after ≈ are worked out from the molar mass of the structure shown.

Assay [1] has as its system Staphylococcus aureus. Kind of assay: Antimicrobial activity against Panton-valentine leucocidin-positive community-acquired methicillin-resistant Staphylococcus aureus isolate MEH2225605 infected in human THP-1 cells assessed as bacterial count per mg of cell protein at high extracellular compound concentration after 24 hrs at pH 5.5. The assay is classed as functional. An outline of the steps:
(§1)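 THP-1 human macrophages infected with S. aureus (postphagocytosis inoculum 1.5 × 10^6 to 3.0 × 10^6 CFU/mg cell protein), then incubated 24 h with increasing extracellular antibiotic concentrations. Change in log10 CFU/mg cell protein from the postphagocytosis inoculum, n = 3. Hill function fitted on log-transformed data. Low-concentration value (E0) and high-concentration value (Emax) are extrapolated. Where a pH is given, concentrations are expressed as multiples of the broth MIC at that pH.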

Assay [2] has as its system Staphylococcus aureus. The experiment in a line: Antimicrobial activity against hospital-acquired methicillin-resistant Staphylococcus aureus ATCC 33592 infected in human THP-1 cells assessed as change in bacterial count after 24 hrs at pH 7.4. Type of assay: functional, organism-based. As to conditions: ATCC 33592, THP-1, 24 h. In short, it runs like this: (§2)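 THP-1 macrophages infected as described previously, with a postphagocytosis inoculum of 1.5 × 10⁶ to 3.0 × 10⁶ CFU/mg cell protein. Cells were exposed 24 h to increasing extracellular antibiotic concentrations. Response is the change in log10 CFU/mg protein from the inoculum (n = 3), fitted to a Hill function. E0 and Emax were extrapolated to infinitely low and high concentrations. EC50 and static concentration (graphical interpolation) are expressed as multiples of the broth MIC at pH 5.5 or 7.4.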

Assay [3] concerns Staphylococcus aureus. Kind of assay: Antimicrobial activity against hospital-acquired methicillin-resistant Staphylococcus aureus ATCC 33591 infected in human THP-1 cells assessed as bacterial count per mg of cell protein at low extracellular compound concentration after 24 hrs. The assay is classed as functional. An outline of the steps: as §2
The subject of assay [4] is Staphylococcus aureus. The experiment in a line: Antimicrobial activity against hospital-acquired vancomycin-intermediate Staphylococcus aureus NRS126 infected in human THP-1 cells assessed as change in bacterial count after 24 hrs at pH 7.4. Type of assay: functional, organism-based. To be noted: NRS126, THP-1, 24 h. An outline of the steps: as §2
In assay [5] the test system is Staphylococcus aureus. The experiment in a line: Antimicrobial activity against Panton-valentine leucocidin-positive community-acquired methicillin-resistant Staphylococcus aureus STA 44 infected in human THP-1 cells assessed as change in bacterial count after 24 hrs at pH 5.5. Type of assay: functional, organism-based. As to conditions: STA 44, THP-1, 24 h. An outline of the steps:
as §1

The subject of assay [6] is Staphylococcus aureus. The experiment in a line: Antimicrobial activity against hospital-acquired vancomycin-intermediate Staphylococcus aureus NRS126 infected in human THP-1 cells assessed as bacterial count per mg of cell protein at high extracellular compound concentration after 24 hrs at pH 7.4. The assay is classed as functional. In short, it runs like this:
as §2

Assay [7] concerns Staphylococcus aureus. Kind of assay: Antimicrobial activity against methicillin-susceptible Staphylococcus aureus […] infected in human THP-1 cells assessed as bacterial count per mg of cell protein at low extracellular compound concentration after 24 hrs. The assay is classed as functional. In short, it runs like this: (§3)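 Human THP-1 macrophage-like cells were infected with S. aureus to a postphagocytosis inoculum of 1.5 × 10^6 to 3.0 × 10^6 CFU/mg cell protein. Cells were then exposed 24 h to increasing extracellular antibiotic concentrations. Response was the log10 CFU change per mg protein from the postphagocytosis inoculum, n = 3. A Hill function was fitted on log-transformed axes. E0 and Emax were extrapolated to infinitely low and high concentrations. Cs was read by graphical interpolation. Concentrations were expressed as multiples of the broth MIC at pH 5.5 or pH 7.4.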

Assay [8] relates to Staphylococcus aureus. The experiment in a line: Bacteriostatic activity against hospital-acquired vancomycin-intermediate Staphylococcus aureus NRS18 infected in human THP-1 cells assessed as change in bacterial count after 24 hrs at pH 7.4. Type of assay: functional. An outline of the steps:
as §3

Assay [9] has as its system Staphylococcus aureus. Kind of assay: Bacteriostatic activity against methicillin-susceptible Staphylococcus aureus NRS52 infected in human THP-1 cells assessed as change in bacterial count after 24 hrs at pH 5.5. The assay is classed as functional. In short, it runs like this: as §3
Assay [10] deals with Staphylococcus aureus. Kind of assay: Antimicrobial activity against hospital-acquired methicillin-resistant Staphylococcus aureus ATCC 33591 infected in human THP-1 cells assessed as change in bacterial count after 24 hrs at pH 7.4. The assay is classed as functional, organism-based. To be noted: ATCC 33591, THP-1, 24 h. In short, it runs like this: as §2
The subject of assay [11] is Staphylococcus aureus. Kind of assay: Antimicrobial activity against methicillin-susceptible Staphylococcus aureus […] infected in human THP-1 cells assessed as bacterial count per mg of cell protein at high extracellular compound concentration after 24 hrs at pH 7.4. Type of assay: functional. In short, it runs like this: as §3
The subject of assay [12] is Staphylococcus aureus. Kind of assay: Antimicrobial activity against Panton-valentine leucocidin-positive community-acquired methicillin-resistant Staphylococcus aureus N4090440 infected in human THP-1 cells assessed as bacterial count per mg of cell protein at high extracellular compound concentration after 24 hrs. The assay is classed as functional. In short, it runs like this: as §1

The test system of assay [13] is Staphylococcus aureus. Kind of assay: Antimicrobial activity against methicillin-susceptible Staphylococcus aureus NRS52 infected in human THP-1 cells assessed as change in bacterial count after 24 hrs. To be noted: NRS52, THP-1, 24 h. The assay is classed as functional, organism-based. An outline of the steps:
as §2

In assay [14] the test system is Staphylococcus aureus. Kind of assay: Antimicrobial activity against hospital-acquired vancomycin-intermediate Staphylococcus aureus NRS18 infected in human THP-1 cells assessed as bacterial count per mg of cell protein at low extracellular compound concentration after 24 hrs at pH 7.4. Type of assay: functional. In short, it runs like this: as §3
Assay [15] has as its system Staphylococcus aureus. The experiment in a line: Antimicrobial activity against Panton-valentine leucocidin-positive community-acquired methicillin-resistant Staphylococcus aureus STA 44 infected in human THP-1 cells assessed as change in bacterial count after 24 hrs at pH 7.4. The assay is classed as functional, organism-based. To be noted: STA 44, THP-1, 24 h. An outline of the steps:
as §1

The subject of assay [16] is Staphylococcus aureus. The experiment in a line: Antimicrobial activity against Panton-valentine leucocidin-positive community-acquired methicillin-resistant Staphylococcus aureus N4042228 infected in human THP-1 cells assessed as bacterial count per mg of cell protein at low extracellular compound concentration after 24 hrs. Type of assay: functional. In short, it runs like this:
as §1

Assay [17] relates to Staphylococcus aureus. Kind of assay: Antimicrobial activity against Panton-valentine leucocidin-positive community-acquired methicillin-resistant Staphylococcus aureus STA 44 infected in human THP-1 cells assessed as bacterial count per mg of cell protein at high extracellular compound concentration after 24 hrs. The assay is classed as functional. In short, it runs like this:
as §1

Assay [18] has as its system Staphylococcus aureus. Kind of assay: Antimicrobial activity against methicillin-susceptible Staphylococcus aureus NRS52 infected in human THP-1 cells assessed as bacterial count per mg of cell protein at low extracellular compound concentration after 24 hrs. The assay is classed as functional. An outline of the steps: as §3
Assay [19] has as its system Staphylococcus aureus. Kind of assay: Antimicrobial activity against methicillin-susceptible Staphylococcus aureus […] infected in human THP-1 cells assessed as bacterial count per mg of cell protein at high extracellular compound concentration after 24 hrs at pH 5.5. The assay is classed as functional. In short, it runs like this:
as §3

Assay [20] has as its system Staphylococcus aureus. The experiment in a line: Antimicrobial activity against hospital-acquired methicillin-resistant Staphylococcus aureus ATCC 33592 infected in human THP-1 cells assessed as bacterial count per mg of cell protein at low extracellular compound concentration after 24 hrs. The assay is classed as functional. An outline of the steps: as §2
Assay [21] deals with Staphylococcus aureus. Kind of assay: Antimicrobial activity against Panton-valentine leucocidin-positive community-acquired methicillin-resistant Staphylococcus aureus N4042228 infected in human THP-1 cells assessed as change in bacterial count after 24 hrs at pH 5.5. To be noted: N4042228, THP-1, 24 h. The assay is classed as functional, organism-based. In short, it runs like this:
as §1

In assay [22] the test system is Staphylococcus aureus. Kind of assay: Antimicrobial activity against hospital-acquired methicillin-resistant Staphylococcus aureus ATCC 33591 infected in human THP-1 cells assessed as bacterial count per mg of cell protein at high extracellular compound concentration after 24 hrs. Type of assay: functional. An outline of the steps: as §1
Assay [23] concerns Staphylococcus aureus. Kind of assay: Antimicrobial activity against hospital-acquired vancomycin-intermediate Staphylococcus aureus NRS126 infected in human THP-1 cells assessed as change in bacterial count after 24 hrs at pH 5.5. Type of assay: functional, organism-based. To be noted: NRS126, THP-1, 24 h. In short, it runs like this: as §2
Assay [24] concerns Staphylococcus aureus. Kind of assay: Ratio of MIC for hospital-acquired methicillin-resistant Staphylococcus aureus ATCC 33591 by microdilution method at pH 7.4 to ratio of MIC for hospital-acquired methicillin-resistant Staphylococcus aureus ATCC 33591 by microdilution method at pH 5.5. The assay is classed as functional. In short, it runs like this: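 MICs were determined by broth microdilution at pH 7.4 and pH 5.5. Broth was adjusted before inoculation, and pH was confirmed maintained (±0.1 unit) at the end.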
In general terms: Dilution methods test growth across graded concentrations, often in twofold steps.

On to `Nc1nc(/C(=N/O)C(=O)N[C@@H]2C(=O)N3C(C(=O)O)=C(/C=C4\CCN([C@@H]5CCNC5)C4=O)CS[C@H]23)ns1` [CEFTOBIPROLE], for which the log10cfu in the assay on Staphylococcus aureus [1] was -1.02; with Staphylococcus aureus [3] it was 2.47; in the assay with Staphylococcus aureus [6], -0.99; in the assay with Staphylococcus aureus [7], 3.49; in the assay with Staphylococcus aureus [11] it was -1.04; in the assay with Staphylococcus aureus [12], -1.05. Moreover, the log10cfu with Staphylococcus aureus [14] is reported as 2.6; with Staphylococcus aureus [16], 3.45; with Staphylococcus aureus [17] it was -1.02; with Staphylococcus aureus [18] it was 2.89; with Staphylococcus aureus [19] it was 1.04; with Staphylococcus aureus [20] it was 2.58. Moreover, the log10cfu in the assay on Staphylococcus aureus [22] is -0.78. Besides, the EC50 in the assay with Staphylococcus aureus [2] amounted to 0.28 ×MIC; in the assay with Staphylococcus aureus [4] it was 0.28 ×MIC; with Staphylococcus aureus [5] it was 0.54 × MIC; in the assay with Staphylococcus aureus [10], 0.28 ×MIC; with Staphylococcus aureus [13], 0.19 mg/L (≈ 0.355 µM); in the assay with Staphylococcus aureus [15] it was 0.33 ×MIC. Further, the EC50 in the assay on Staphylococcus aureus [21] was determined as 0.54 × MIC; in the assay on Staphylococcus aureus [23] it was 0.77 × MIC. Moreover, the figures for the Activity with Staphylococcus aureus [8] and in the assay with Staphylococcus aureus [9] were 0.74 mg/L and 1.19 × MIC, respectively. The “fold change (FC)” value in the assay on Staphylococcus aureus [24] was 4.

(Values after ChEMBL document CHEMBL1649438, “Activities of ceftobiprole and other cephalosporins against extracellular and intracellular (THP-1 macrophages and keratinocytes) forms of methicillin-susceptible and methicillin-resistant Staphylococcus aureus” (Antimicrob Agents Chemother, 2009).)
